Assay [1] deals with Rattus norvegicus. Nature of the assay: Ex vivo […] (TXA2 synthase) inhibitory activity after 1 hr of oral dosing (10 mg/kg) in the rat. The class given is functional. Summed up:
(§1)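 Rats (n = 6) gavaged, anesthetized, aortic blood taken at 1, 3 or 5 h after dosing. A blood aliquot was challenged with collagen and TXB2 measured by radioimmunoassay; expressed as % inhibition of TXA2 synthase (±SEM).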

The subject of assay [2] is Rattus norvegicus. As to the kind of experiment: Ex vivo […] (TXA2 synthase) inhibitory activity after 3 hr of oral dosing (10 mg/kg) in the rat. The class given is functional. Summed up:
as §1

Assay [3] relates to Rattus norvegicus. As to the kind of experiment: Ex vivo TXA2 ([…]) antagonist activity was determined for U-46,619 induced aggregation (dose ratio) after 3 hr of oral dosing (10 mg/kg) in the rat. The class given is functional. The method, boiled down:
(§2)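 Conscious rats (n = 6) dosed by oral gavage, then anesthetized and bled from the abdominal aorta at 1, 3 or 5 h. Platelet-rich plasma aggregated with U46619 before and after dosing to give a U46619 dose ratio. ">" values mark the maximum dose ratio achievable at the top U46619 concentration (1 × 10^-4 M).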

Assay [4] relates to Rattus norvegicus. Nature of the assay: Ex vivo TXA2 ([…]) antagonist activity was determined for U-46,619 induced aggregation (dose ratio) after 1 hr of oral dosing (10 mg/kg) in the rat. Type of assay: functional. Summed up: as §2
A further assay concerns the target T1, Prostacyclin synthase (Homo sapiens, UniProt Q16647).
T1 sequence (Q16647 whole entry): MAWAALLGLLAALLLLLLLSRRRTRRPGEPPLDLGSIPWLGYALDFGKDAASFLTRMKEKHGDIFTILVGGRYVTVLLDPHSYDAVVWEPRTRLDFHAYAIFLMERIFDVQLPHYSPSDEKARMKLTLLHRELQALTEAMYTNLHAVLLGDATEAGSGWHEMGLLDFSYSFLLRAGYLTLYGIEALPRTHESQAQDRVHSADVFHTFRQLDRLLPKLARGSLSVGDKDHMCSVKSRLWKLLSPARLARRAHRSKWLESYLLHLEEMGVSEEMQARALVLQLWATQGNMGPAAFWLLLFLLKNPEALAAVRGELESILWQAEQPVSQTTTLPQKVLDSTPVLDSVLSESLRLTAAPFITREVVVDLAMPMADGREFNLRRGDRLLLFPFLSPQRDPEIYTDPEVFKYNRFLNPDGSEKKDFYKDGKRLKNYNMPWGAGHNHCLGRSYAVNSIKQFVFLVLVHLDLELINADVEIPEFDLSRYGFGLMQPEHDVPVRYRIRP
As to the kind of experiment: In vitro inhibition of Prostaglandin I2 synthase in cultured human endothelial cells.

Assay [5] concerns Rattus norvegicus. As to the kind of experiment: Ex vivo […] (TXA2 synthase) inhibitory activity after 5 hr of oral dosing (10 mg/kg) in the rat. Type of assay: functional. Summed up:
as §1

Assay [6] relates to Rattus norvegicus. As to the kind of experiment: Ex vivo TXA2 ([…]) antagonist activity was determined for U-46,619 induced aggregation (dose ratio) after 5 hr of oral dosing (10 mg/kg) in the rat. Type of assay: functional. Summed up:
as §2

The next assay concerns the target T2, Thromboxane-A synthase (Homo sapiens, UniProt P24557).
T2 sequence (P24557 whole entry): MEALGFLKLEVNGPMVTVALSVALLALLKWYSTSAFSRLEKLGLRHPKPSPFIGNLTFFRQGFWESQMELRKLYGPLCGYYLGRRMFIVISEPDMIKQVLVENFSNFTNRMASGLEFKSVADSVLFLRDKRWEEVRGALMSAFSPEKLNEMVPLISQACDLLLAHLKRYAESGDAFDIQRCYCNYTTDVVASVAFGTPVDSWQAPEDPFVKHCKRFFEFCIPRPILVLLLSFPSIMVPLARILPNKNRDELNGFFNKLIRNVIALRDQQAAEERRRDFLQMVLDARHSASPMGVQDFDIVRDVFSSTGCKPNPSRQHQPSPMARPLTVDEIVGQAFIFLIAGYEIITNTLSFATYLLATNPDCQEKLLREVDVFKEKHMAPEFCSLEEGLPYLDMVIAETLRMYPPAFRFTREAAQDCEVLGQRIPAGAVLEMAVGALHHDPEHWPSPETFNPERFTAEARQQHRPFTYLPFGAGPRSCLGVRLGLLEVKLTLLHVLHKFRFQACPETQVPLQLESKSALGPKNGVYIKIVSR
As to the kind of experiment: In vitro Inhibition of thromboxane synthase from human blood platelet microsomes. The method, boiled down: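 Human blood platelet microsomes incubated with [1-14C]arachidonic acid with or without inhibitor. Conversion to labeled thromboxane B2 quantified radiochromatographically. n = 2.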

The species entered for another assay is Homo sapiens. As to the kind of experiment: In vitro inhibition of U-46,619-induced aggregation of unwashed human platelets. The class given is functional. The settings on record: for Kb: Homo sapiens, read-out: pA2 (converted). The method, boiled down:
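Citrated (3.2%) human venous blood spun at 200g for 10 min. Platelet-rich plasma aggregated with U46619 with or without several antagonist concentrations.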

The test system of assay [7] is Thromboxane-A synthase (Canis familiaris). As to the kind of experiment: Ex vivo […] (TXA2 synthase) inhibitory activity after 24 hr of oral dosing (1 mg/kg) in the dog. The settings on record: Canis lupus familiaris.
The test system is the same in assay [8]. Nature of the assay: Ex vivo […] (TXA2 synthase) inhibitory activity after 8 hr of oral dosing (1 mg/kg) in the dog. The settings on record: Canis lupus familiaris.
Assay [9] shares this test system. Nature of the assay: Ex vivo […] (TXA2 synthase) inhibitory activity after 5 hr of oral dosing (1 mg/kg) in the dog. The settings on record: Canis lupus familiaris.

Usually Inhibition stands for the share of the control response that was lost under treatment. One may read the IC50 as the midpoint of a concentration-inhibition curve. For `CC(C)(Oc1ccc(F)cc1)C1OCC(C/C=C\CCC(=O)O)C(c2cccnc2)O1` (stereo not drawn), the values for the Inhibition with Rattus norvegicus [1], with Rattus norvegicus [2] and with Rattus norvegicus [5] were 93.2%, 80% and 83%, respectively. In addition, the Antagonist activity with Rattus norvegicus [3] was 4; with Rattus norvegicus [4], 6; in the assay on Rattus norvegicus [6], 4. The values for the IC50 on Prostacyclin synthase and on Thromboxane-A synthase were 2000 nM and 51 nM, respectively. Further, the Kb in the assay listed under Homo sapiens is 120 nM.

For `Cc1cccc(C#N)c1OC(C)(C)C1OCC(C/C=C\CCC(=O)O)C(c2cccnc2)O1` (stereo not drawn), the IC50 against Prostacyclin synthase amounted to 60000 nM; against Thromboxane-A synthase it was 90 nM. Also, the Kb in the assay filed under Homo sapiens is 25.1 nM.

For the compound `N#Cc1ccc(C2OCC(C/C=C\CCC(=O)O)C(c3cccnc3)O2)cc1` (stereo not drawn), the values for the IC50 on Prostacyclin synthase and against Thromboxane-A synthase were greater than 100000 nM and 24 nM, respectively. Also, the Kb in the assay listed under Homo sapiens is 1290 nM.

As for `CC(C)(Oc1ccccc1O)C1OCC(C/C=C\CCC(=O)O)C(c2cccnc2)O1` (stereo not drawn), the IC50 is greater than 100000 nM against Prostacyclin synthase and 32 nM on Thromboxane-A synthase. Besides, in the assay listed under Homo sapiens, the Kb is 95.5 nM.

The term inhibition denotes the share of the control response that was lost under treatment. With `N#Cc1ccccc1C1OCC(C/C=C\CCC(=O)O)C(c2cccnc2)O1` (stereo not drawn), the figures for the inhibition in assay [7], in assay [8] and in [9] were 82.6%, 84% and 91%, respectively. For the same compound, the values for the IC50 against Prostacyclin synthase and against Thromboxane-A synthase were greater than 100000 nM and 54 nM, respectively. In addition, the Kb in the assay filed under Homo sapiens was 245 nM.

As for `CC(C)(Oc1ccccc1S(C)(=O)=O)C1OCC(C/C=C\CCC(=O)O)C(c2cccnc2)O1` (stereo not drawn), the IC50 is 2000 nM against Prostacyclin synthase and 45 nM at Thromboxane-A synthase. Moreover, the Kb in the assay listed under Homo sapiens was 589 nM.

As usually defined, the pA2 is the negative logarithm of the molar antagonist concentration that doubles the agonist concentration needed for the same response. A low value points to lower antagonist potency. In the case of `CC(C)(Oc1ccc(Br)cc1)C1OCC(C/C=C\CCC(=O)O)C(c2cccnc2)O1` (stereo in doubt; 7b), the IC50 was found to be 3400 nM against Prostacyclin synthase and 51 nM at Thromboxane-A synthase. In addition, in the assay filed under Homo sapiens, the pA2 amounted to 6.42.

Turning to `CC(C)(Oc1ccc(Br)cc1)C1OCC(C/C=C\CCC(=O)O)C(c2cccnc2)O1` (stereo in doubt; 7q), the IC50 on Prostacyclin synthase is 4000 nM; against Thromboxane-A synthase it was 22 nM. The compound also gave a pA2 in the assay listed under Homo sapiens of 6.48.

On to `Cc1ccc(OC(C)(C)C2OCC(C/C=C\CCC(=O)O)C(c3cccnc3)O2)cc1` (stereo not drawn), for which the values for the IC50 against Prostacyclin synthase and at Thromboxane-A synthase were 25000 nM and 360 nM, respectively. In the assay filed under Homo sapiens, the Kb is 631 nM.

As to `CC(C)(Oc1ccccc1[N+](=O)[O-])C1OCC(C/C=C\CCC(=O)O)C(c2cccnc2)O1` (stereo not drawn), the Inhibition with Rattus norvegicus [1] is reported as 85.5%; in the assay on Rattus norvegicus [2] it was 75.8%; in the assay with Rattus norvegicus [5], 63.2%. The values for the Antagonist activity with Rattus norvegicus [3], with Rattus norvegicus [4] and with Rattus norvegicus [6] were 9, greater than 57 and 3, respectively. Also, the IC50 is less than 1000 nM against Prostacyclin synthase and less than 10 nM at Thromboxane-A synthase. In the assay listed under Homo sapiens, the Kb was 11.2 nM.

For the compound `CC(C)(Oc1ccc(F)cc1C#N)C1OCC(C/C=C\CCC(=O)O)C(c2cccnc2)O1` (stereo not drawn), the IC50 amounted to 37000 nM against Prostacyclin synthase and 15 nM against Thromboxane-A synthase. Besides, the Kb in the assay filed under Homo sapiens was 0.708 nM.

For the origin of these results see ChEMBL document CHEMBL1128245, “Dual-acting thromboxane receptor antagonist/synthase inhibitors: synthesis and biological properties of [2-substituted-4-(3-pyridyl)-1,3-dioxan-5-yl] alkenoic acids” (J Med Chem, 1995).
